Values after ≈ are worked out from the molar mass of the structure shown. Active and inactive are the calls of the source. No cut-off for these calls is given here.
How the values were obtained:
Campylobacter jejuni [1] = assay: Antimicrobial activity against Campylobacter jejuni 700819 mutant 9 with cmeB mutation by agar dilution method; assay type: functional
Method in brief: (§1)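 cmeB knockouts were made by biphasic natural transformation, using genomic DNA of 11168B (cmeB::kan) as donor. Transformants were selected on 30 μg/ml kanamycin and the insertion confirmed by PCR. The isogenic mutants were then MIC-tested by agar dilution on MH medium at 42°C under microaerobic conditions.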

Campylobacter jejuni [2] = assay: Antimicrobial activity against Campylobacter jejuni 700819 mutant 8 with cmeB mutation by agar dilution method; assay type: functional; method in brief: as §1
Campylobacter jejuni [3] = assay: Antimicrobial activity against Campylobacter jejuni 700819 mutant 4/A2074G and cmeB mutation by agar dilution method; assay type: functional; method in brief: as §1
Campylobacter coli [4] = assay: Antimicrobial activity against Campylobacter coli MR32DE8-1 mutant by agar dilution method; assay type: functional
Method in brief: (§2)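 MIC by CLSI agar dilution. Campylobacter was grown on Mueller-Hinton medium at 42°C under microaerobic conditions. Ery-resistant mutants were selected either in vitro, by plating late-log antibiotic-free broth cultures on MH agar with 2, 4 or 8 μg/ml Ery for 2 days, or from tylosin-exposed chickens.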

Campylobacter jejuni [5] = assay: Antimicrobial activity against Campylobacter jejuni S3BE2-2 mutant by agar dilution method; assay type: functional; method in brief: as §2
Campylobacter coli [6] = assay: Antimicrobial activity against Campylobacter coli RN14B by agar dilution method; assay type: functional
Method in brief: (§3)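 Erythromycin MIC by agar dilution per CLSI (formerly NCCLS). Strains were grown on Mueller-Hinton agar or in MH broth at 42°C under microaerobic conditions. MH media were supplemented with various amounts of Ery.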

Campylobacter jejuni [7] = assay: Antimicrobial activity against Campylobacter jejuni S3BE4-1 mutant by agar dilution method; assay type: functional; method in brief: as §2
Campylobacter coli [8] = assay: Antimicrobial activity against Campylobacter coli AW-II-37 by agar dilution method; assay type: functional; method in brief: as §2
Campylobacter jejuni [9] = assay: Antimicrobial activity against Campylobacter jejuni 700819 by agar dilution method; assay type: functional; method in brief: as §3
Campylobacter jejuni [10] = assay: Antimicrobial activity against Campylobacter jejuni 700819 mutant 3 by agar dilution method; assay type: functional; method in brief: as §2
Campylobacter jejuni [11] = assay: Antimicrobial activity against Campylobacter jejuni 700819 mutant 2 with cmeB mutation by agar dilution method; assay type: functional; method in brief: as §1
Campylobacter jejuni [12] = assay: Antimicrobial activity against Campylobacter jejuni 700819 mutant 12 with cmeB mutation by agar dilution method; assay type: functional; method in brief: as §1
Campylobacter jejuni [13] = assay: Effect on Campylobacter jejuni 700819 mutant colonization at 8 ug/ml; assay type: functional, organism-based
Method in brief: (§4)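 Chickens colonized with C. jejuni were sampled by cloacal swabs. Serial dilutions were plated on selective MH agar with and without 8 μg/ml Ery and counted after 48 h at 42°C under microaerobic conditions, giving the Ery-nonsusceptible fraction per bird. Detection limit was about 100 CFU/g feces.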

Campylobacter jejuni [14] = assay: Antimicrobial activity against Campylobacter jejuni 700819 mutant 10 with cmeB mutation by agar dilution method; assay type: functional; method in brief: as §1
Campylobacter jejuni [15] = assay: Antimicrobial activity against Campylobacter jejuni 700819 mutant 5/A2074G and cmeB mutation by agar dilution method; assay type: functional; method in brief: as §1
Campylobacter coli [16] = assay: Antimicrobial activity against Campylobacter coli AW-ll-35/AW-ll-37 mutant in chickens assessed as reduction in colonization; assay type: functional, organism-based
Method in brief: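 Campylobacter-free broiler chickens were orally dosed with a mixed C. coli AW-II-35 + AW-II-37 culture (10⁷ CFU/bird). Five days later one group received tylosin in drinking water (0.53 g/liter, about 110 mg/kg/day) for 3 days; a parallel group was left untreated. Cloacal swabs were serially plated on selective MH, counted after 48 h at 42°C, and compared by t test on log₁₀ CFU/g feces (P<0.01).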

Campylobacter jejuni [17] = assay: Antimicrobial activity against Campylobacter jejuni S3B with cmeB mutation by agar dilution method; assay type: functional; method in brief: as §1
Campylobacter coli [18] = assay: Antimicrobial activity against Campylobacter coli RN14BE4-2/A2074G and cmeB mutation by agar dilution method; assay type: functional; method in brief: as §1
Campylobacter coli [19] = assay: Antimicrobial activity against Campylobacter coli AW-II-35 by agar dilution method; assay type: functional; method in brief: as §2
Campylobacter jejuni [20] = assay: Antimicrobial activity against Campylobacter jejuni 700819 mutant 7 by agar dilution method; assay type: functional; method in brief: as §2
Campylobacter coli [21] = assay: Antimicrobial activity against Campylobacter coli RN14B with cmeB mutation by agar dilution method; assay type: functional; method in brief: as §1
Campylobacter coli [22] = assay: Antimicrobial activity against Campylobacter coli RN14BE8-3 mutant by agar dilution method; assay type: functional; method in brief: as §2
Campylobacter jejuni [23] = assay: Antimicrobial activity against Campylobacter jejuni 700819 mutant 6/A2074G and cmeB mutation by agar dilution method; assay type: functional; method in brief: as §1
Campylobacter jejuni [24] = assay: Antimicrobial activity against Campylobacter jejuni 700819 mutant 3 with cmeB mutation by agar dilution method; assay type: functional; method in brief: as §1
Campylobacter jejuni [25] = assay: Antimicrobial activity against Campylobacter jejuni 700819 mutant 2 by agar dilution method; assay type: functional; method in brief: as §2
Campylobacter jejuni [26] = assay: Antimicrobial activity against Campylobacter jejuni 700819 mutant 11 by agar dilution method; assay type: functional; method in brief: as §2
Campylobacter jejuni [27] = assay: Antimicrobial activity against Campylobacter jejuni 700819 mutant 6 by agar dilution method; assay type: functional; method in brief: as §2
Campylobacter jejuni [28] = assay: Antimicrobial activity against Campylobacter jejuni S3B by agar dilution method; assay type: functional; method in brief: as §3
Campylobacter jejuni [29] = assay: Antimicrobial activity against Campylobacter jejuni 700819 with cmeB mutation by agar dilution method; assay type: functional; method in brief: as §1
Campylobacter jejuni [30] = assay: Antimicrobial activity against Campylobacter jejuni 700819 mutant 5 by agar dilution method; assay type: functional; method in brief: as §2
Campylobacter coli [31] = assay: Antimicrobial activity against Campylobacter coli RN14BE4-2 mutant by agar dilution method; assay type: functional; method in brief: as §2
Campylobacter jejuni [32] = assay: Antimicrobial activity against Campylobacter jejuni S3BE2-2 mutant with cmeB mutation by agar dilution method; assay type: functional; method in brief: as §1
Campylobacter jejuni [33] = assay: Antimicrobial activity against Campylobacter jejuni 700819 mutant 12 by agar dilution method; assay type: functional; method in brief: as §2
Campylobacter jejuni [34] = assay: Antimicrobial activity against Campylobacter jejuni 700819 mutant 1 with cmeB mutation by agar dilution method; assay type: functional; method in brief: as §1
Campylobacter coli [35] = assay: Antimicrobial activity against Campylobacter coli RN14BE8-2 mutant by agar dilution method; assay type: functional; method in brief: as §2
Campylobacter jejuni [36] = assay: Antimicrobial activity against Campylobacter jejuni 700819 mutant 4 by agar dilution method; assay type: functional; method in brief: as §2
Campylobacter jejuni [37] = assay: Antimicrobial activity against Campylobacter jejuni 700819 mutant 8 by agar dilution method; assay type: functional; method in brief: as §2
Campylobacter jejuni [38] = assay: Antimicrobial activity against Campylobacter jejuni 700819 mutant 9 by agar dilution method; assay type: functional; method in brief: as §2
Campylobacter jejuni [39] = assay: Antimicrobial activity against Campylobacter jejuni 700819 mutant 1 by agar dilution method; assay type: functional; method in brief: as §2
Campylobacter jejuni [40] = assay: Antimicrobial activity against Campylobacter jejuni S3BE4-2 mutant by agar dilution method; assay type: functional; method in brief: as §2
Campylobacter jejuni [41] = assay: Effect on Campylobacter jejuni S3B mutant colonization at 8 ug/ml; assay type: functional, organism-based; method in brief: as §4
Campylobacter coli [42] = assay: Antimicrobial activity against Campylobacter coli RN14BE4-3 mutant with cmeB mutation by agar dilution method; assay type: functional; method in brief: as §1
Campylobacter jejuni [43] = assay: Antimicrobial activity against Campylobacter jejuni 700819 mutant 10 by agar dilution method; assay type: functional; method in brief: as §2
Campylobacter jejuni [44] = assay: Antimicrobial activity against Campylobacter jejuni 700819 mutant 7 with cmeB mutation by agar dilution method; assay type: functional; method in brief: as §1
Campylobacter coli [45] = assay: Antimicrobial activity against Campylobacter coli RN14BE8-1 mutant by agar dilution method; assay type: functional; method in brief: as §2
Campylobacter jejuni [46] = assay: Antimicrobial activity against Campylobacter jejuni S3BE8-1 mutant by agar dilution method; assay type: functional; method in brief: as §2
Campylobacter coli [47] = assay: Antimicrobial activity against Campylobacter coli MR32D by agar dilution method; assay type: functional; method in brief: as §3
Campylobacter coli [48] = assay: Antimicrobial activity against Campylobacter coli RN14BE4-3 mutant by agar dilution method; assay type: functional; method in brief: as §2
Campylobacter jejuni [49] = assay: Antimicrobial activity against Campylobacter jejuni 700819 mutant 11 with cmeB mutation by agar dilution method; assay type: functional; method in brief: as §1
Campylobacter jejuni [50] = assay: Antimicrobial activity against Campylobacter jejuni S3BE4-3 mutant by agar dilution method; assay type: functional; method in brief: as §2
Campylobacter coli [51] = assay: Antimicrobial activity against Campylobacter coli MR32DE4-1 mutant by agar dilution method; assay type: functional; method in brief: as §2

## CC[C@H]1OC(=O)[C@H](C)[C@@H](O[C@H]2C[C@@](C)(OC)[C@@H](O)[C@H](C)O2)[C@H](C)[C@@H](O[C@@H]2O[C@H](C)C[C@H](N(C)C)[C@H]2O)[C@](C)(O)C[C@@H](C)C(=O)[C@H](C)[C@@H](O)[C@]1(C)O [ERYTHROMYCIN]
Campylobacter jejuni [1]
  MIC: 0.25 µg/mL (≈ 0.341 µM)
Campylobacter jejuni [2]
  MIC: 0.25 µg/mL (≈ 0.341 µM)
Campylobacter jejuni [3]
  MIC: 32 µg/mL (≈ 43.6 µM)
Campylobacter coli [4]
  MIC: 32 µg/mL (≈ 43.6 µM)
Campylobacter jejuni [5]
  MIC: 256 µg/mL (≈ 349 µM)
Campylobacter coli [6]
  MIC: 2 µg/mL (≈ 2.73 µM)
Campylobacter jejuni [7]
  MIC: 32 µg/mL (≈ 43.6 µM)
Campylobacter coli [8]
  MIC: 0.125 µg/mL (≈ 0.17 µM)
Campylobacter jejuni [9]
  MIC: 2 µg/mL (≈ 2.73 µM)
Campylobacter jejuni [10]
  MIC: 32 µg/mL (≈ 43.6 µM)
Campylobacter jejuni [11]
  MIC: 0.125 µg/mL (≈ 0.17 µM)
Campylobacter jejuni [12]
  MIC: 0.25 µg/mL (≈ 0.341 µM)
Campylobacter jejuni [13]
  Activity: Active
Campylobacter jejuni [14]
  MIC: 0.125 µg/mL (≈ 0.17 µM)
Campylobacter jejuni [15]
  MIC: 32 µg/mL (≈ 43.6 µM)
Campylobacter coli [16]
  Activity: Active
Campylobacter jejuni [17]
  MIC: 1 µg/mL (≈ 1.36 µM)
Campylobacter coli [18]
  MIC: 0.125 µg/mL (≈ 0.17 µM)
Campylobacter coli [19]
  MIC: 0.125 µg/mL (≈ 0.17 µM)
Campylobacter jejuni [20]
  MIC: 8 µg/mL (≈ 10.9 µM)
Campylobacter coli [21]
  MIC: 0.125 µg/mL (≈ 0.17 µM)
Campylobacter coli [22]
  MIC: 32 µg/mL (≈ 43.6 µM)
Campylobacter jejuni [23]
  MIC: 32 µg/mL (≈ 43.6 µM)
Campylobacter jejuni [24]
  MIC: 0.25 µg/mL (≈ 0.341 µM)
Campylobacter jejuni [25]
  MIC: 8 µg/mL (≈ 10.9 µM)
Campylobacter jejuni [26]
  MIC: 8 µg/mL (≈ 10.9 µM)
Campylobacter jejuni [27]
  MIC: > 512 µg/mL
Campylobacter jejuni [28]
  MIC: 2 µg/mL (≈ 2.73 µM)
Campylobacter jejuni [29]
  MIC: 0.125 µg/mL (≈ 0.17 µM)
Campylobacter jejuni [30]
  MIC: > 512 µg/mL
Campylobacter coli [31]
  MIC: 8 µg/mL (≈ 10.9 µM)
Campylobacter jejuni [32]
  MIC: 0.125 µg/mL (≈ 0.17 µM)
Campylobacter jejuni [33]
  MIC: 8 µg/mL (≈ 10.9 µM)
Campylobacter jejuni [34]
  MIC: 0.25 µg/mL (≈ 0.341 µM)
Campylobacter coli [35]
  MIC: 32 µg/mL (≈ 43.6 µM)
Campylobacter jejuni [36]
  MIC: > 512 µg/mL
Campylobacter jejuni [37]
  MIC: 16 µg/mL (≈ 21.8 µM)
Campylobacter jejuni [38]
  MIC: 32 µg/mL (≈ 43.6 µM)
Campylobacter jejuni [39]
  MIC: 8 µg/mL (≈ 10.9 µM)
Campylobacter jejuni [40]
  MIC: 32 µg/mL (≈ 43.6 µM)
Campylobacter jejuni [41]
  Activity: Active
Campylobacter coli [42]
  MIC: 0.125 µg/mL (≈ 0.17 µM)
Campylobacter jejuni [43]
  MIC: 8 µg/mL (≈ 10.9 µM)
Campylobacter jejuni [44]
  MIC: 0.25 µg/mL (≈ 0.341 µM)
Campylobacter coli [45]
  MIC: 32 µg/mL (≈ 43.6 µM)
Campylobacter jejuni [46]
  MIC: 256 µg/mL (≈ 349 µM)
Campylobacter coli [47]
  MIC: 2 µg/mL (≈ 2.73 µM)
Campylobacter coli [48]
  MIC: 32 µg/mL (≈ 43.6 µM)
Campylobacter jejuni [49]
  MIC: 0.25 µg/mL (≈ 0.341 µM)
Campylobacter jejuni [50]
  MIC: 128 µg/mL (≈ 174 µM)
Campylobacter coli [51]
  MIC: 8 µg/mL (≈ 10.9 µM)
